Reference: ChEMBL document CHEMBL3739269, “Suppression of store overload-induced calcium release by hydroxylated metabolites of carvedilol” (Bioorg Med Chem Lett, 2016)
Calls of active or inactive are those of the source. The calls are words filed in the database; no cut-off is given here.

Experiments:
Details in all cases: Homo sapiens
[1] = Inhibition of RyR2 R4496C mutant-mediated store overload-induced calcium release in HEK293 cells assessed as reduction in amplitude of spontaneous calcium oscillations by fura-2 AM dye based fluorescence assay; format: cell-based
How it was run: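 Single-cell fura-2 ratio traces were recorded in R4496C RyR2-expressing HEK293 cells. Cells were perfused continuously with increasing concentrations (0, 3, 10, 30 µM) without pre-incubation. The amplitude of spontaneous Ca²⁺ oscillations was compared before and after each addition.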

HEK293 [2] = test: Inhibition of RyR2 R4496C mutant in HEK293 cells assessed as inhibition of store overload-induced calcium release at 10 uM by fura-2 AM dye based fluorescence assay; format: cell-based
How it was run: (§1)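 HEK293 cells expressing RyR2 R4496C, loaded with fura-2 AM, were followed by single-cell Ca²⁺ imaging. Cells were perfused continuously with rising drug levels (0, 3, 10, 30 µM) without pre-incubation. Read-out was the percentage of cells showing spontaneous Ca²⁺ oscillations at each concentration.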

HEK293 [3] = test: Inhibition of RyR2 R4496C mutant in HEK293 cells assessed as inhibition of store overload-induced calcium release at 30 uM by fura-2 AM dye based fluorescence assay; format: cell-based; how it was run: as §1
HEK293 [4] = test: Induction of cytosolic calcium level in HEK293 cells expressing RyR2 R4496C mutant at 30 uM by fura-2 AM dye based fluorescence assay; format: functional, cell-based
How it was run: (§2)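 Fura-2 ratio imaging of single HEK293 cells expressing mutant RyR2 (R4496C), perfused with compound up to 30 µM without pre-incubation. Cytosolic Ca²⁺ level was monitored, and caffeine, a RyR2 agonist, was then added to trigger Ca²⁺ release. Amplitude of the caffeine-induced release was read from the traces.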

HEK293 [5] = test: Inhibition of RyR2 R4496C mutant in HEK293 cells assessed as reduction of caffeine-induced calcium release at 30 uM by fura-2 AM dye based fluorescence assay; format: cell-based; how it was run: as §2

Compound	IC50 [1] [µM]	inhibition (HEK293 [2]) [%]	inhibition (HEK293 [3])	Activity (HEK293 [4])	inhibition (HEK293 [5])
COc1ccc(O)cc1OCCNCC(O)COc1cccc2[nH]c3ccccc3c12 (stereo not given)	19.4	10	80%	inactive	inactive
COc1cc(O)ccc1OCCNCC(O)COc1cccc2[nH]c3ccccc3c12 (stereo not given)	10.4	10	Active	inactive	inactive
COc1ccccc1OCCNCC(O)COc1c(O)ccc2[nH]c3ccccc3c12 (stereo not given)	9.4	70	Active	Active	Active
